According to ChEMBL document CHEMBL1817636, “Use of structure-based design to discover a potent, selective, in vivo active phosphodiesterase 10A inhibitor lead series for the treatment of schizophrenia” (J Med Chem, 2011):
Active and inactive are the calls of the source. No cut-off for these calls is given here.

Legend:
[1] = target: T1, cAMP and cAMP-inhibited cGMP 3',5'-cyclic phosphodiesterase 10A (Rattus norvegicus, UniProt Q9QYJ6); assay: Inhibition of recombinant rat PDE10A expressed in Sf9 cells using [3H]cAMP after 30 mins by scintillation proximity assay
T1 sequence (Q9QYJ6 whole entry): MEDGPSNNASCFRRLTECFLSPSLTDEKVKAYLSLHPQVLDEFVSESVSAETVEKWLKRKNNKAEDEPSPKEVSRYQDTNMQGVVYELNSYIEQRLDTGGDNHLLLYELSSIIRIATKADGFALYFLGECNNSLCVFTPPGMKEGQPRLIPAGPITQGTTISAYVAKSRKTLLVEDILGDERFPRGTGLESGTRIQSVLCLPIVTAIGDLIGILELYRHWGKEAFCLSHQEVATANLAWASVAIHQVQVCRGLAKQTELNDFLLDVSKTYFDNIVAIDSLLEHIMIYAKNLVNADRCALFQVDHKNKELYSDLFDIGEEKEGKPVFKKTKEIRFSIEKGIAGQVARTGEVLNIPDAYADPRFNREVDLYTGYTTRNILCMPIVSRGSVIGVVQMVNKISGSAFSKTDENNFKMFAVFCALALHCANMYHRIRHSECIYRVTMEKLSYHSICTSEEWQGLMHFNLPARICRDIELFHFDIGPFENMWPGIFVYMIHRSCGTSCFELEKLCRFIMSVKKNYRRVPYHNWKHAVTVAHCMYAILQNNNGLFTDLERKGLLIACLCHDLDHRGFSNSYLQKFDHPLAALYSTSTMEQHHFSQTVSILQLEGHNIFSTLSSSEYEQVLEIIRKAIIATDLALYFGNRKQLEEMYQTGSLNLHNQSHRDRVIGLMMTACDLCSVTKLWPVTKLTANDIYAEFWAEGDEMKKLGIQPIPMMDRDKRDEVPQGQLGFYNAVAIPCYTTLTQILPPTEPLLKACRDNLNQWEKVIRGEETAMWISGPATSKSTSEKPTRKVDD
Method in brief: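 Full-length rat PDE10A clone expressed in Sf9 cells; enzyme extracted in Tris/benzamidine/EDTA/sucrose/PMSF lysis buffer, pH 7.5. 30 min at room temperature, stopped with SPA beads, counted after 10–12 h.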

[2] = target: T2, cGMP-inhibited 3',5'-cyclic phosphodiesterase 3A (Homo sapiens, UniProt Q14432); assay: Inhibition of PDE3A
[3] = Selectivity ratio of IC50 for PDE3A to IC50 for rat PDE10A
[4] = target: T2, cGMP-inhibited 3',5'-cyclic phosphodiesterase 3A; assay: Inhibition of PDE3A at 1 uM
[5] = Intrinsic clearance in human liver microsomes; format: ADME, Microsome
Mus musculus [6] = assay: Antipsychotic activity in sc dosed PDE10A-knock out DBA1LAC/J mouse assessed as inhibition of conditioned avoidance response administered 30 mins prior testing; format: functional
Mus musculus [7] = assay: Antipsychotic activity in CD1 mouse assessed as increase in brain cGMP levels at 5.6 mg/kg, sc measured after 60 mins post dosing relative to control; format: functional; settings: route subcutaneous
human MDR [8] = assay: Apparent permeability across apical to basolateral side in dog MDCK cells expressing human MDR; format: ADME, cell-based, Canis lupus familiaris; settings: MDCK-MDR1
Mus musculus [9] = assay: Antipsychotic activity in sc dosed PDE10A-positive DBA1LAC/J mouse assessed as inhibition of conditioned avoidance response administered 30 mins prior testing; format: functional
human MDR [10] = assay: Efflux ratio of permeability from basolateral to apical side over apical to basolateral side in dog MDCK cells expressing human MDR; format: ADME, cell-based, Canis lupus familiaris; settings: MDCK-MDR1
[11] = Selectivity ratio IC50 for PDE11A to IC50 for rat PDE10A
[12] = Selectivity ratio IC50 for PDE5A to IC50 for rat PDE10A
[13] = Selectivity ratio IC50 for PDE6A to IC50 for rat PDE10A
[14] = Selectivity ratio IC50 for PDE7A to IC50 for rat PDE10A
[15] = Selectivity ratio IC50 for PDE4D to IC50 for rat PDE10A
[16] = Selectivity ratio IC50 for PDE2A to IC50 for rat PDE10A
[17] = Selectivity ratio IC50 for PDE1A to IC50 for rat PDE10A
[18] = Selectivity ratio IC50 for PDE9A to IC50 for rat PDE10A
[19] = Selectivity ratio IC50 for PDE8A to IC50 for rat PDE10A
Mus musculus [20] = assay: Antipsychotic activity in CD1 mouse assessed as increase in brain cGMP levels at 32 mg/kg, sc measured after 60 mins post dosing relative to control; format: functional; settings: route subcutaneous
Mus musculus [21] = assay: Antipsychotic activity in CD1 mouse assessed as increase in striatal cGMP levels at 5.6 mg/kg, sc measured after 60 mins; format: functional, organism-based; set-up: dose 5.6 mg/kg
[22] = Intrinsic clearance in rat liver microsomes; format: ADME, Microsome
Mus musculus [23] = assay: Antipsychotic activity in CD1 mouse assessed as increase in brain cGMP levels at 32 mg/kg, sc measured after 30 mins post dosing relative to control; format: functional; settings: route subcutaneous
Mus musculus [24] = assay: Antipsychotic activity in CD1 mouse assessed as increase in brain cGMP levels at 32 mg/kg, sc measured after 15 mins post dosing relative to control; format: functional; settings: route subcutaneous

T2 sequence (Q14432 whole entry): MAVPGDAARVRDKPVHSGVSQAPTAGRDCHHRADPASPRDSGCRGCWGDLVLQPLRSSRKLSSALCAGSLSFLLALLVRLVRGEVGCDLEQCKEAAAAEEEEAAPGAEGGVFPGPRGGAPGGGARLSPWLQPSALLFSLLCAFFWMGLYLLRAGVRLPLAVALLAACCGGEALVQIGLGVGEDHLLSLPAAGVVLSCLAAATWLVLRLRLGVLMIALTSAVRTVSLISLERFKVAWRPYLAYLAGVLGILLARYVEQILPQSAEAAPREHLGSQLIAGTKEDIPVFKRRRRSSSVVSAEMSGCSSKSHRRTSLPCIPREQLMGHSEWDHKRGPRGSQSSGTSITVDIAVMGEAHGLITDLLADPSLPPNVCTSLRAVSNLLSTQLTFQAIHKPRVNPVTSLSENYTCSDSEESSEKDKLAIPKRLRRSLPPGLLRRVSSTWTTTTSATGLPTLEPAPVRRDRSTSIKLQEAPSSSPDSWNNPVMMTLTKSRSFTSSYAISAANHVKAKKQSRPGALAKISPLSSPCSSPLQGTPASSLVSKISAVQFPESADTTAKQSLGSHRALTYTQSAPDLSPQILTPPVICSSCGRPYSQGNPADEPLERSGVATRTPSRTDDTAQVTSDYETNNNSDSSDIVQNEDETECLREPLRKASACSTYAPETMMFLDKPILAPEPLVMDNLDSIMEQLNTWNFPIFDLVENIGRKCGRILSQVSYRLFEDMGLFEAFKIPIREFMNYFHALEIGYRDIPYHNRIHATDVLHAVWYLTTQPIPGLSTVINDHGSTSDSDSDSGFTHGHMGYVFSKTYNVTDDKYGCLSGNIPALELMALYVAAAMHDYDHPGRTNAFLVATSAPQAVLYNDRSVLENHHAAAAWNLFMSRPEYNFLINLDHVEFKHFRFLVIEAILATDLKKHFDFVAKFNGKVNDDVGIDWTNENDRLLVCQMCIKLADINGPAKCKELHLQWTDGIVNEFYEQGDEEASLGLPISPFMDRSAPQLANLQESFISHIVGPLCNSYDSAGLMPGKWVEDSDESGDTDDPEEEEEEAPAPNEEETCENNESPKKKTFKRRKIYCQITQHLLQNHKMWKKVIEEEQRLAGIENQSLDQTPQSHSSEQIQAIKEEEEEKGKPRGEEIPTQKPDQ

Q: Which IC50 [1] does the source give for COc1cc2ncnc(N3CCCC(c4ccccc4)C3)c2cc1OCCc1ccccc1 (stereo not drawn) here?
A: 1660 nM

Q: With COc1cc2ncnc(N3CCCC(c4ccccc4)C3)c2cc1OCCc1ccncc1 (stereo not drawn) as the compound, how does the IC50 [1] read?
A: > 3200 nM

Q: For CCCOc1cc2c(N3CCCC(c4ccccc4)C3)ncnc2cc1OC (stereo not drawn), which IC50 [1] is on record?
A: 1040 nM

Q: And the IC50 [2]?
A: 98 nM

Q: What about the Ratio IC50 [3] of the same compound?
A: < 0.1

Q: What does the source list for COc1cc2ncnc(N3CCCC(c4ccccc4)C3)c2cc1OCCCc1nc2ccccc2n1C (stereo not drawn)?
A: IC50 [1]: 10 nM; inhibition [4]: 11%

Q: With COc1cc2ncnc(N3CCCC(c4ccccc4)C3)c2cc1OCc1ccc2ccccc2n1 (stereo not drawn) as the compound, how does the IC50 [1] read?
A: > 3200 nM

Q: What does the source list for COc1cc2ncnc(-c3cccnc3)c2cc1OCCc1ccc2ccccc2n1?
A: CLint scaled [5]: < 8 mL/min/kg; IC50 [1]: 5 nM; ED50 (Mus musculus [6]): > 5.8 mg/kg; Activity (Mus musculus [7]): 79%; Papp A→B (human MDR [8]): 0.4 ×10⁻⁶ cm/s; ED50 (Mus musculus [9]): 3.18 mg/kg

Q: With COc1cc2ncnc(N3CCCC(c4ccccc4)C3)c2cc1OCc1ccncc1 (stereo not drawn) as the compound, how does the IC50 [1] read?
A: > 3200 nM

Q: For COc1cc2ncnc(N3CCCC(c4ccccc4)C3)c2cc1OCCc1ccc2ccccc2n1 (stereo not drawn), which efflux ratio (human MDR [10]) is on record?
A: > 10

Q: What about the Ratio IC50 [11] of the same compound?
A: > 100

Q: What about the Ratio IC50 [12] of the same compound?
A: > 100

Q: And the CLint scaled [5]?
A: > 19 mL/min/kg

Q: What about the Ratio IC50 [13] of the same compound?
A: > 100

Q: What about the Ratio IC50 [14] of the same compound?
A: > 100

Q: What about the Ratio IC50 [15] of the same compound?
A: > 100

Q: And the Ratio IC50 [16]?
A: > 100

Q: And the Ratio IC50 [17]?
A: > 100

Q: What about the Ratio IC50 [18] of the same compound?
A: > 100

Q: And the Ratio IC50 [19]?
A: > 100

Q: What about the Ratio IC50 [3] of the same compound?
A: > 100

Q: For COc1cc2ncnc(N3CCCC(c4ccccc4)C3)c2cc1OC (racemic), which IC50 [1] is on record?
A: 146 nM

Q: With c1ccc2nc(CCOc3ccc4ccncc4c3)ccc2c1 as the compound, how does the IC50 [1] read?
A: 809 nM

Q: Which CLint scaled [5] does the source give for COc1cc2ncnc(N(C)C)c2cc1OCCc1ccc2ccccc2n1 here?
A: 178 mL/min/kg

Q: And the Activity (Mus musculus [20])?
A: 268%

Q: And the IC50 [1]?
A: 14 nM

Q: And the Activity (Mus musculus [7])?
A: 34%

Q: And the Papp A→B (human MDR [8])?
A: 19 ×10⁻⁶ cm/s

Q: Which IC50 [1] does the source give for COc1cc2ncnc(N3CCCC(c4ccccc4)C3)c2cc1OCc1ccccn1 (stereo not drawn) here?
A: > 3200 nM

Q: Which Ratio IC50 [3] does the source give for COc1cc2ncnc(N3CCCC(c4ccccc4)C3)c2cc1OCCc1ccccn1 (racemic) here?
A: > 5

Q: With COc1cc2ncnc(N3CCCC(c4ccccc4)C3)c2cc1OCc1cccnc1 (stereo not drawn) as the compound, how does the IC50 [1] read?
A: > 3200 nM

Q: For COc1cc2cncnc2cc1OCCc1ccc2ccccc2n1, which CLint scaled [5] is on record?
A: < 7 mL/min/kg

Q: And the Activity (Mus musculus [21])?
A: inactive

Q: What about the Papp A→B (human MDR [8]) of the same compound?
A: 3 ×10⁻⁶ cm/s

Q: What about the CLint scaled [22] of the same compound?
A: 183 mL/min/kg

Q: What about the inhibition [4] of the same compound?
A: 51%

Q: Which Ratio IC50 [3] does the source give for COc1cc2ncnc(N3CCCC(c4ccccc4)C3)c2cc1OC (stereo not drawn) [listing 1 of 2 here] here?
A: < 0.1

Q: For COc1cc2ncnc(N3CCCC(c4ccccc4)C3)c2cc1OCCc1ccccn1 (stereo not drawn), which inhibition [4] is on record?
A: 32%

Q: Which results are given for COc1cc2ncnc(N3CCCC(c4ccccc4)C3)c2cc1OC (stereo not drawn) [listing 2 of 2 here]?
A: efflux ratio (human MDR [10]): 0.7; CLint scaled [5]: 13 mL/min/kg; IC50 [2]: 8.5 nM

Q: Which CLint scaled [5] does the source give for COc1cc2ncn(C)c(=O)c2cc1OCCc1ccc2ccccc2n1 here?
A: 93 mL/min/kg

Q: What about the IC50 [1] of the same compound?
A: 12 nM

Q: What about the Papp A→B (human MDR [8]) of the same compound?
A: 18 ×10⁻⁶ cm/s

Q: And the Activity (Mus musculus [23])?
A: 79%

Q: And the Activity (Mus musculus [24])?
A: 129%

Q: For COc1cc2ncnc(N3CCCC(c4ccccc4)C3)c2cc1OCCc1cccnc1 (stereo not drawn), which IC50 [1] is on record?
A: 2340 nM
